This is an account of results in ChEMBL document CHEMBL1134681, “Pseudoproline-containing analogues of morphiceptin and endomorphin-2: evidence for a cis Tyr-Pro amide bond in the bioactive conformation” (J Med Chem, 2001).

The species named for assay [1] is Cavia porcellus. Kind of assay: In vitro inhibition of electrically evoked contractions of GPI (Guinea pig ileum). Type of assay: functional.
The species named for assay [2] is Mus musculus. The assay is described as follows: In vitro inhibition of electrically evoked contractions of MVD (Mouse vas deferens). It is filed as functional.
Assay [3] concerns the target Delta-type opioid receptor (Rattus norvegicus, UniProt P33533). The assay is described as follows: Binding affinity towards delta receptor in rat brain using [3H]DSLET. Type of assay: tissue-based.
The target in assay [4] is T1, Mu-type opioid receptor (Rattus norvegicus, UniProt P33535). The assay is described as follows: (§1) Binding affinity towards mu receptor in rat brain using [3H]DAMGO. It is filed as tissue-based.
The species entered for assay [5] is Cavia porcellus. The assay is described as follows: In vitro inhibition of electrically evoked contractions of GPI (Guinea pig ileum) relative to [Leu5]-enkephalin. Type of assay: functional.
The species entered for assay [6] is Mus musculus. Kind of assay: In vitro inhibition of electrically evoked contractions of MVD (Mouse vas deferens) relative to [Leu5]-enkephalin. It is filed as functional.
The nature of assay [7]: Ratio of inhibition of electrically evoked contractions of mouse vas deferens and inhibition of electrically evoked contractions of guinea pig ileum; IC50 ratio. Type of assay: functional. Put shortly: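 Ratio of normalized IC50 values from electrically stimulated mouse vas deferens versus guinea pig ileum.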
The target in assay [8] is T1, Mu-type opioid receptor. Described as §1. It is filed as tissue-based. Put shortly: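 Rat brain membranes; competitive displacement of [³H]DAMGO (0.72 nM; Kd 1.3 nM), incubated 2 h at 0 °C. IC50 taken from log dose–displacement curves, converted to Ki by Cheng–Prusoff.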
This is another data set of the same source.

For assay [9], the species on record is Cavia porcellus. Kind of assay: in vitro inhibition of electrically evoked contractions of GPI (Guinea pig ileum). It is filed as functional.
The species named for assay [10] is Mus musculus. Kind of assay: in vitro inhibition of electrically evoked contractions of MVD (Mouse vas deferens). Type of assay: functional.
For assay [11], the species on record is Cavia porcellus. The assay is described as follows: in vitro inhibition of electrically evoked contractions of GPI (Guinea pig ileum) relative to [Leu5]-enkephalin. Type of assay: functional. The essentials:
(§2)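 Electrically stimulated isolated tissue (guinea pig ileum or mouse vas deferens), with inhibition of evoked contractions as read-out. […] IC50 values were taken from these curves and normalized to that standard by a published procedure.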

The species entered for assay [12] is Mus musculus. Kind of assay: in vitro inhibition of electrically evoked contractions of MVD (Mouse vas deferens) relative to [Leu5]-enkephalin. Type of assay: functional. Put shortly: as §2

T1 sequence (P33535 whole entry): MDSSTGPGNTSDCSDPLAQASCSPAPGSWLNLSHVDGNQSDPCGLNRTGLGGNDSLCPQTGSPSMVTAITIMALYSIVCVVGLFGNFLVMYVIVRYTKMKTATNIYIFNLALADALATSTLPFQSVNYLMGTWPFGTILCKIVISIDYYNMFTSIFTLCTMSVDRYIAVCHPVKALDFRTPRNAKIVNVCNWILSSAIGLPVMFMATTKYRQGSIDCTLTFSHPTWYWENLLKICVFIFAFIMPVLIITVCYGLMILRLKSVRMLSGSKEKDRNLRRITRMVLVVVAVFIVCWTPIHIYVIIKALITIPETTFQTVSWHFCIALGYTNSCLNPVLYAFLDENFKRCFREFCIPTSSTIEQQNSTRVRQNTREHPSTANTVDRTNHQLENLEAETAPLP
Chain of Delta-type opioid receptor (P33533 whole entry): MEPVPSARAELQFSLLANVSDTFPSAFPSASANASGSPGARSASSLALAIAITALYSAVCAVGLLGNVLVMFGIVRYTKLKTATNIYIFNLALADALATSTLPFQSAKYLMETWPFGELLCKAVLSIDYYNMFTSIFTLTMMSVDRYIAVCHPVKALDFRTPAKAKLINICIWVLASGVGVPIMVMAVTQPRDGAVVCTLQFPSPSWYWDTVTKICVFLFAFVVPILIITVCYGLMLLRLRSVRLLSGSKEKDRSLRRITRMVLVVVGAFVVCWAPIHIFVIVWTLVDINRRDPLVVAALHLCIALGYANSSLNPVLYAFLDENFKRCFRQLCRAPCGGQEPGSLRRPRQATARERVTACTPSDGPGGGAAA

For the molecule `NC(=O)[C@@H]1CCCN1C(=O)[C@@H](Cc1ccccc1)NC(=O)[C@@H]1CSCN1C(=O)[C@@H](N)Cc1ccc(O)cc1` [listing 1 of 2 here], the half-inhibitory concentration (IC50) in the assay listed under Cavia porcellus [1] came to 74.5 nM; in the assay filed under Mus musculus [2] it was 190 nM. For the same molecule, the figures for the Ki (in assay [3]; on Mu-type opioid receptor [4]) were 2450 nM and 8.57 nM, respectively.

With `NC(=O)[C@@H]1CCCN1C(=O)[C@@H](Cc1ccccc1)NC(=O)[C@@H]1CSCN1C(=O)[C@@H](N)Cc1ccc(O)cc1` [listing 2 of 2 here], the Relative potency in the assay filed under Cavia porcellus [5] turned out to be 3.3; in the assay filed under Mus musculus [6] it was 0.06. The Ratio in [7] is listed as 5.45.

With `CC1(C)SC[C@@H](C(=O)N[C@H](Cc2ccccc2)C(=O)N2CCC[C@H]2C(N)=O)N1C(=O)[C@@H](N)Cc1ccc(O)cc1` [listing 1 of 2 here], the IC50 in the assay filed under Cavia porcellus [1] came out at 246 nM; in the assay listed under Mus musculus [2], 1420 nM. Moreover, the Ki in assay [3] is greater than 10000 nM; on Mu-type opioid receptor [4] it was 37.7 nM.

In the case of `CC1(C)SC[C@@H](C(=O)N[C@H](Cc2ccccc2)C(=O)N2CCC[C@H]2C(N)=O)N1C(=O)[C@@H](N)Cc1ccc(O)cc1` [listing 2 of 2 here], the Relative potency is 1 in the assay listed under Cavia porcellus [5] and 0.00803 in the assay listed under Mus musculus [6].

Take `NC(=O)[C@@H]1CCCN1C(=O)[C@@H](Cc1ccccc1)NC(=O)[C@@H]1COCN1C(=O)[C@@H](N)Cc1ccc(O)cc1` [listing 1 of 2 here]: the IC50 in the assay listed under Cavia porcellus [1] was 470 nM; in the assay filed under Mus musculus [2] it was 1020 nM. Moreover, the Ki in assay [3] was greater than 10000 nM; on Mu-type opioid receptor [4], 58.9 nM.

`NC(=O)[C@@H]1CCCN1C(=O)[C@@H](Cc1ccccc1)NC(=O)[C@@H]1COCN1C(=O)[C@@H](N)Cc1ccc(O)cc1` [listing 2 of 2 here]: the Relative potency stood at 0.523 in the assay filed under Cavia porcellus [5] and 0.0112 in the assay filed under Mus musculus [6].

With `CC1(C)OC[C@@H](C(=O)N[C@H](Cc2ccccc2)C(=O)N2CCC[C@H]2C(N)=O)N1C(=O)[C@@H](N)Cc1ccc(O)cc1` [listing 1 of 2 here], the IC50 is 860 nM in the assay filed under Cavia porcellus [1] and 851 nM in the assay filed under Mus musculus [2]. For the same molecule, the inhibition constant Ki in assay [3] is greater than 10000 nM; at Mu-type opioid receptor [4] it was 96.5 nM.

Take `CC1(C)OC[C@@H](C(=O)N[C@H](Cc2ccccc2)C(=O)N2CCC[C@H]2C(N)=O)N1C(=O)[C@@H](N)Cc1ccc(O)cc1` [listing 2 of 2 here]: the Relative potency is on record as 0.286 in the assay listed under Cavia porcellus [5] and 0.0134 in the assay listed under Mus musculus [6]. Moreover, the Ratio in [7] worked out at 2.17.

Regarding `NC(=O)[C@H](Cc1ccccc1)NC(=O)[C@H](Cc1ccccc1)NC(=O)[C@@H]1CSCN1C(=O)[C@@H](N)Cc1ccc(O)cc1` [listing 1 of 2 here], the IC50 in the assay filed under Cavia porcellus [1] turned out to be 22.2 nM; in the assay filed under Mus musculus [2], 138 nM. Moreover, the inhibition constant (Ki) in [3] amounted to 1980 nM; at Mu-type opioid receptor [4] it was 6.41 nM.

As to `NC(=O)[C@H](Cc1ccccc1)NC(=O)[C@H](Cc1ccccc1)NC(=O)[C@@H]1CSCN1C(=O)[C@@H](N)Cc1ccc(O)cc1` [listing 2 of 2 here], the Relative potency in the assay filed under Cavia porcellus [5] is reported as 11.1; in the assay listed under Mus musculus [6] it was 0.0826. In addition, the Ratio in [7] turned out to be 6.22.

For the molecule `CC1(C)SC[C@@H](C(=O)N[C@@H](Cc2ccccc2)C(=O)N[C@@H](Cc2ccccc2)C(N)=O)N1C(=O)[C@@H](N)Cc1ccc(O)cc1` [listing 1 of 2 here], in the assay listed under Cavia porcellus [1], 502 nM corresponded to half-maximal inhibition (IC50). In addition, the results for the Ki (in assay [3]; at Mu-type opioid receptor [8]) were greater than 10000 nM and 50.4 nM, respectively.

On to `CC1(C)SC[C@@H](C(=O)N[C@@H](Cc2ccccc2)C(=O)N[C@@H](Cc2ccccc2)C(N)=O)N1C(=O)[C@@H](N)Cc1ccc(O)cc1` [listing 2 of 2 here], for which, in the assay listed under Cavia porcellus [5], the Relative potency is reported as 0.49. The same molecule yielded an Inhibition in the assay filed under Mus musculus [6] of 26%.

As to `CC1(C)OC[C@@H](C(=O)N[C@@H](Cc2ccccc2)C(=O)N[C@@H](Cc2ccccc2)C(N)=O)N1C(=O)[C@@H](N)Cc1ccc(O)cc1` [listing 1 of 2 here], the IC50 in the assay listed under Cavia porcellus [1] worked out at 305 nM; in the assay filed under Mus musculus [2], 606 nM. For the same molecule, the values for the Ki (in assay [3]; at Mu-type opioid receptor [4]) were greater than 10000 nM and 46.9 nM, respectively.

Take `CC1(C)OC[C@@H](C(=O)N[C@@H](Cc2ccccc2)C(=O)N[C@@H](Cc2ccccc2)C(N)=O)N1C(=O)[C@@H](N)Cc1ccc(O)cc1` [listing 2 of 2 here]: the Relative potency amounted to 0.807 in the assay listed under Cavia porcellus [5] and 0.0188 in the assay filed under Mus musculus [6]. For the same molecule, the Ratio in assay [7] amounted to 1.99.

Consider `NC(=O)[C@H](Cc1ccccc1)NC(=O)[C@H](Cc1ccccc1)NC(=O)[C@@H]1COCN1C(=O)[C@@H](N)Cc1ccc(O)cc1` [listing 1 of 2 here], for which the values for the half-maximal inhibitory concentration (IC50) in the assay listed under Cavia porcellus [1] and in the assay listed under Mus musculus [2] were 41.7 nM and 151 nM, respectively. Besides, the inhibition constant (Ki) in assay [3] was greater than 4000 nM; on Mu-type opioid receptor [4] it was 7.86 nM.

On to `NC(=O)[C@H](Cc1ccccc1)NC(=O)[C@H](Cc1ccccc1)NC(=O)[C@@H]1COCN1C(=O)[C@@H](N)Cc1ccc(O)cc1` [listing 2 of 2 here], for which the Relative potency in the assay listed under Cavia porcellus [5] is on record as 5.9; in the assay filed under Mus musculus [6] it was 0.0755. Besides, the Ratio in [7] came out at 3.62.

With `NC(=O)[C@@H]1CCCN1C(=O)C(Cc1ccccc1)NC(=O)[C@H]1CCCN1C(=O)[C@@H](N)Cc1ccc(O)cc1` (stereo in doubt) [listing 1 of 2 here], the IC50 in the assay filed under Cavia porcellus [9] came out at 109 nM; in the assay filed under Mus musculus [10], 594 nM. In [3], this molecule came in with a Ki greater than 10000 nM.

As to `NC(=O)[C@@H]1CCCN1C(=O)C(Cc1ccccc1)NC(=O)[C@H]1CCCN1C(=O)[C@@H](N)Cc1ccc(O)cc1` (stereo in doubt) [listing 2 of 2 here], the Relative potency was determined as 2.26 in the assay listed under Cavia porcellus [11] and 0.0192 in the assay listed under Mus musculus [12].

For the molecule `NC(=O)[C@H](Cc1ccccc1)NC(=O)[C@H](Cc1ccccc1)NC(=O)[C@@H]1CCCN1C(=O)[C@@H](N)Cc1ccc(O)cc1` [ENDOMORPHIN 2], the 50% inhibitory concentration (IC50) amounted to 7.71 nM in the assay listed under Cavia porcellus [9] and 15.3 nM in the assay filed under Mus musculus [10].

As for `CC(C)C[C@H](NC(=O)[C@H](Cc1ccccc1)NC(=O)CNC(=O)CNC(=O)[C@@H](N)Cc1ccc(O)cc1)C(N)=O` [[LEU5]ENKEPHALIN], the IC50 in the assay filed under Cavia porcellus [9] amounted to 246 nM; in the assay listed under Mus musculus [10] it was 11.4 nM.
